Reference: ChEMBL document CHEMBL4251591, “Primaquine hybrids as promising antimycobacterial and antimalarial agents” (Eur J Med Chem, 2018)
Values after ≈ are worked out from the molar mass of the structure shown.

Tests used:
Mycobacterium avium = assay: Antimycobacterial activity against Mycobacterium avium subsp. paratuberculosis CIT03 clinical isolate after 11 days by Alamar Blue assay; format: functional; settings: CIT03, 264 h
[1] = system: Mycobacterium tuberculosis; assay: Antimycobacterial activity against Mycobacterium tuberculosis H37Ra ATCC 25177 after 7 days by Alamar Blue assay; format: functional; settings: H37Ra ATCC 25177, 168 h
Outline: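 Log-phase culture washed and resuspended in supplemented Middlebrook 7H9GC broth, adjusted to McFarland No. 1, then diluted 1:20. Equal volumes of culture and DMSO-prepared compound dilutions were tested in duplicate for 7 days. 10% AlamarBlue was added, with 570/600 nm readings for background and after 24 h reincubation. Blue meant no growth, pink meant growth. MIC was the lowest concentration without visible growth.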

L6 = assay: Cytotoxicity against rat L6 cells after 70 hrs by Alamar Blue-based assay; format: cell-based; settings: L6, 70 h
Outline: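 Rat skeletal myoblast L-6 cells, 4000 per well, in RPMI 1640 with 10% FBS and L-glutamine. Eleven 3-fold serial dilutions spanning 100 to 0.002 were tested for 70 h. Alamar Blue was then added for 2 h and fluorescence read at ex 536 / em 588 nm. IC50 came from linear regression of sigmoid curves, averaged over two replicate experiments, with podophyllotoxin as control.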

[2] = system: Mycobacterium avium complex sp.; assay: Antimycobacterial activity against Mycobacterium avium complex CIT19/06 clinical isolate after 5 days by Alamar Blue assay; format: functional; settings: CIT19/06, 120 h
Plasmodium berghei = assay: Antimalarial activity against liver stage of firefly luciferase-expressing Plasmodium berghei infected in human HuH7 cells measured after 48 hrs post parasite addition by luciferase-based luminescence assay; format: functional, organism-based; settings: Huh-7, 48 h
Outline: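 HuH7 hepatoma cells seeded at 1.0 × 10^4 per well the day before infection. Drug-containing medium was added 1 h before 1.0 × 10^4 sporozoites, followed by centrifugation at 1800 × g for 5 min. Infection load was read by bioluminescence 48 h later, and host viability by CellTiter-Blue. IC50 came from nonlinear regression of normalized dose-response curves.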

HEK293 = assay: Cytotoxicity against human HEK293 cells; format: cell-based

Structure (SMILES)	MIC (Mycobacterium avium) [µg/mL]	MIC [1] [µg/mL]	IC50 (L6) [µg/mL]	MIC [2] [µg/mL]	IC50 (Plasmodium berghei) [nM]	IC50 (HEK293) [µg/mL]
COc1ccc(/C=C/C(=O)NCCCC(C)Nc2cc(OC)cc3cccnc23)cc1 (stereo unspecified)	64 (≈ 153 µM)	64 (≈ 153 µM)	> 100	128 (≈ 305 µM)	–	–
COc1ccc(C(=NNC(=O)NNC(=O)NCCCC(C)Nc2cc(OC)cc3cccnc23)c2ccc(OC)cc2)cc1 (stereo unspecified)	4 (≈ 6.67 µM)	2 (≈ 3.34 µM)	–	16 (≈ 26.7 µM)	82.8	–
COc1cc(NC(C)CCCNC(=O)Nc2cc(C(F)(F)F)cc(C(F)(F)F)c2)c2ncccc2c1 (stereo unspecified)	–	–	–	–	–	7.67 (≈ 14.9 µM)
COc1cc(NC(C)CCCNC(=O)NNC(=O)Nc2ccc(C(F)(F)F)cc2)c2ncccc2c1 (stereo unspecified)	128 (≈ 254 µM)	128 (≈ 254 µM)	–	128 (≈ 254 µM)	74.9	–
COc1cc(NC(C)CCCNC(=O)NNC(=O)Nc2ccc(F)cc2)c2ncccc2c1 (stereo unspecified)	–	–	–	–	1870	–
COc1cc(NC(C)CCCNC(=O)Nc2ccc(Br)cc2)c2ncccc2c1 (stereo unspecified)	16 (≈ 35 µM)	8 (≈ 17.5 µM)	–	16 (≈ 35 µM)	–	200 (≈ 437 µM)
COc1cc(NC(C)CCCNC(=O)NNC(=O)Nc2ccc(Cl)cc2)c2ncccc2c1 (stereo unspecified)	128 (≈ 272 µM)	128 (≈ 272 µM)	–	256 (≈ 544 µM)	42	–
COc1cc(NC(C)CCCNC(=O)Nc2ccc(C(F)(F)F)cc2)c2ncccc2c1 (stereo unspecified)	8 (≈ 17.9 µM)	4 (≈ 8.96 µM)	–	16 (≈ 35.8 µM)	–	200 (≈ 448 µM)
COc1cc(NC(C)CCCNC(=O)/C=C/c2cc(C(F)(F)F)cc(C(F)(F)F)c2)c2ncccc2c1 (stereo unspecified)	16 (≈ 30.4 µM)	16 (≈ 30.4 µM)	–	64 (≈ 122 µM)	2390	–
COc1cc(NC(C)CCCNC(=O)/C(C)=C/c2ccccc2)c2ncccc2c1 (stereo unspecified)	–	–	> 100	–	724	–
COc1cc(NC(C)CCCNC(=O)NNC(=O)NC(c2ccccc2)(c2ccccc2)c2ccccc2)c2ncccc2c1 (stereo unspecified)	128 (≈ 212 µM)	128 (≈ 212 µM)	> 65	128 (≈ 212 µM)	–	–
COc1cc(NC(C)CCCNC(=O)NNC(=O)Nc2cccc(Br)c2)c2ncccc2c1 (stereo unspecified)	128 (≈ 248 µM)	128 (≈ 248 µM)	20 (≈ 38.8 µM)	256 (≈ 497 µM)	182	–
